# ChEMBL document CHEMBL4689842, “EUbOPEN Chemogenomics Library wave 1” (2021)
# Tested on: U2OS
# Assay: Multiplex assay against U2OS
# Format: toxicity, cell-based
# Details: human
# Summary of the method: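 Values for tubulin, mitochondrial-mass and membrane-permeability phenotypes are per cents of cells with healthy nuclei. These cells were identified by CellPathfinder machine-learning gating of live cells that had been stained at seeding with Hoechst33342, BioTracker Green Microtubule Cytoskeleton Dye, MitoTracker Red and Annexin V Alexa Fluor 680 and imaged on a CQ1 microscope at 37°C and 5% CO2 after compound addition. The gating first set Hoechst high-intensity objects apart from normal cells, then split normal cells into healthy, pyknosed or fragmented nuclei, and pyknosed cells into mitotic or apoptotic.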
# [1] = 12 h, 1 µM, compound concentration 1 uM, replicate 1
# [2] = 12 h, 1 µM, compound concentration 1 uM, replicate 2
# [3] = 12 h, 10 µM, compound concentration 10 uM, replicate 1
# [4] = 12 h, 10 µM, compound concentration 10 uM, replicate 2
# [5] = 24 h, 1 µM, compound concentration 1 uM, replicate 1
# [6] = 24 h, 1 µM, compound concentration 1 uM, replicate 2
# [7] = 24 h, 10 µM, compound concentration 10 uM, replicate 1
# [8] = 24 h, 10 µM, compound concentration 10 uM, replicate 2
# [9] = 48 h, 1 µM, compound concentration 1 uM, replicate 1
# [10] = 48 h, 1 µM, compound concentration 1 uM, replicate 2
# [11] = 48 h, 10 µM, compound concentration 10 uM, replicate 1
# [12] = 48 h, 10 µM, compound concentration 10 uM, replicate 2
structure (smiles),measurement,setting,value
CN1CCC[C@@H]1CCO[C@](C)(c1ccccc1)c1ccc(Cl)cc1.O=C(O)/C=C/C(=O)O [CLEMASTINE FUMARATE],Population Apoptotic (%),[1],50%
same,Population Fragmented Nuclei (%),[1],12%
same,Population Healthy Nuclei (%),[1],72%
same,Population Hoechst High Intensity Objects (%),[1],11%
same,Population Membrane Permeable-Phenotype (%),[1],5%
same,Population Mitochondria Different-Phenotype (%),[1],18%
same,Population Mitotic Cells (%),[1],50%
same,Population Normal (%),[1],88%
same,Population Pyknosed Nuclei (%),[1],14%
same,Population Tubulin-Different-Phenotype (%),[1],12%
same,Total Cell Count,[1],108
same,Population Fragmented Nuclei (%),[2],15%
same,Population Healthy Nuclei (%),[2],76%
same,Population Hoechst High Intensity Objects (%),[2],1%
same,Population Membrane Permeable-Phenotype (%),[2],3%
same,Population Mitochondria Different-Phenotype (%),[2],6%
same,Population Normal (%),[2],98%
same,Population Pyknosed Nuclei (%),[2],7%
same,Population Tubulin-Different-Phenotype (%),[2],3%
same,Total Cell Count,[2],78
same,Population Apoptotic (%),[3],50%
same,Population Fragmented Nuclei (%),[3],24%
same,Population Hoechst High Intensity Objects (%),[3],18%
same,Population Membrane Permeable-Phenotype (%),[3],13%
same,Population Mitochondria Different-Phenotype (%),[3],97%
same,Population Mitotic Cells (%),[3],50%
same,Population Normal (%),[3],81%
same,Population Pyknosed Nuclei (%),[3],34%
same,Population Tubulin-Different-Phenotype (%),[3],83%
same,Total Cell Count,[3],127
same,Population Apoptotic (%),[4],85%
same,Population Fragmented Nuclei (%),[4],19%
same,Population Healthy Nuclei (%),[4],41%
same,Population Hoechst High Intensity Objects (%),[4],21%
same,Population Membrane Permeable-Phenotype (%),[4],6%
same,Population Mitochondria Different-Phenotype (%),[4],86%
same,Population Mitotic Cells (%),[4],14%
same,Population Normal (%),[4],78%
same,Population Pyknosed Nuclei (%),[4],38%
same,Population Tubulin-Different-Phenotype (%),[4],40%
same,Total Cell Count,[4],46
same,Population Apoptotic (%),[5],55%
same,Population Fragmented Nuclei (%),[5],7%
same,Population Healthy Nuclei (%),[5],85%
same,Population Hoechst High Intensity Objects (%),[5],6%
same,Population Membrane Permeable-Phenotype (%),[5],5%
same,Population Mitochondria Different-Phenotype (%),[5],9%
same,Population Mitotic Cells (%),[5],44%
same,Population Normal (%),[5],93%
same,Population Pyknosed Nuclei (%),[5],7%
same,Population Tubulin-Different-Phenotype (%),[5],13%
same,Total Cell Count,[5],135
same,Population Apoptotic (%),[6],18%
same,Population Fragmented Nuclei (%),[6],14%
same,Population Healthy Nuclei (%),[6],70%
same,Population Hoechst High Intensity Objects (%),[6],0%
same,Population Mitochondria Different-Phenotype (%),[6],13%
same,Population Mitotic Cells (%),[6],81%
same,Population Normal (%),[6],99%
same,Population Pyknosed Nuclei (%),[6],15%
same,Population Tubulin-Different-Phenotype (%),[6],6%
same,Total Cell Count,[6],107
same,Population Apoptotic (%),[7],64%
same,Population Fragmented Nuclei (%),[7],33%
same,Population Healthy Nuclei (%),[7],35%
same,Population Hoechst High Intensity Objects (%),[7],10%
same,Population Membrane Permeable-Phenotype (%),[7],21%
same,Population Mitochondria Different-Phenotype (%),[7],100%
same,Population Mitotic Cells (%),[7],35%
same,Population Normal (%),[7],90%
same,Population Pyknosed Nuclei (%),[7],31%
same,Population Tubulin-Different-Phenotype (%),[7],68%
same,Total Cell Count,[7],120
same,Population Apoptotic (%),[8],76%
same,Population Fragmented Nuclei (%),[8],21%
same,Population Healthy Nuclei (%),[8],36%
same,Population Hoechst High Intensity Objects (%),[8],12%
same,Population Membrane Permeable-Phenotype (%),[8],26%
same,Population Mitochondria Different-Phenotype (%),[8],86%
same,Population Mitotic Cells (%),[8],23%
same,Population Normal (%),[8],87%
same,Population Pyknosed Nuclei (%),[8],41%
same,Population Tubulin-Different-Phenotype (%),[8],26%
same,Total Cell Count,[8],47
same,Population Apoptotic (%),[9],38%
same,Population Hoechst High Intensity Objects (%),[9],3%
same,Population Membrane Permeable-Phenotype (%),[9],4%
same,Population Mitochondria Different-Phenotype (%),[9],11%
same,Population Mitotic Cells (%),[9],61%
same,Population Normal (%),[9],96%
same,Population Pyknosed Nuclei (%),[9],10%
same,Population Tubulin-Different-Phenotype (%),[9],6%
same,Total Cell Count,[9],184
same,Population Apoptotic (%),[10],31%
same,Population Fragmented Nuclei (%),[10],5%
same,Population Healthy Nuclei (%),[10],84%
same,Population Hoechst High Intensity Objects (%),[10],1%
same,Population Membrane Permeable-Phenotype (%),[10],5%
same,Population Mitochondria Different-Phenotype (%),[10],13%
same,Population Mitotic Cells (%),[10],68%
same,Population Normal (%),[10],98%
same,Population Pyknosed Nuclei (%),[10],9%
same,Population Tubulin-Different-Phenotype (%),[10],15%
same,Total Cell Count,[10],164
same,Population Apoptotic (%),[11],83%
same,Population Fragmented Nuclei (%),[11],33%
same,Population Healthy Nuclei (%),[11],25%
same,Population Hoechst High Intensity Objects (%),[11],11%
same,Population Membrane Permeable-Phenotype (%),[11],3%
same,Population Mitochondria Different-Phenotype (%),[11],80%
same,Population Mitotic Cells (%),[11],16%
same,Population Normal (%),[11],88%
same,Population Pyknosed Nuclei (%),[11],41%
same,Population Tubulin-Different-Phenotype (%),[11],50%
same,Total Cell Count,[11],117
same,Population Apoptotic (%),[12],54%
same,Population Fragmented Nuclei (%),[12],25%
same,Population Healthy Nuclei (%),[12],46%
same,Population Hoechst High Intensity Objects (%),[12],15%
same,Population Membrane Permeable-Phenotype (%),[12],44%
same,Population Mitochondria Different-Phenotype (%),[12],72%
same,Population Mitotic Cells (%),[12],45%
same,Population Normal (%),[12],84%
same,Population Pyknosed Nuclei (%),[12],28%
same,Population Tubulin-Different-Phenotype (%),[12],55%
same,Total Cell Count,[12],46
